Laboratory results: ChEMBL document CHEMBL3243954 (J Med Chem, 1979)

What was measured:
[1] = tested on: Brain; assay: Drug uptake albino mouse brain at 5 mg equivalent of oxazepam/kg, iv after 120 mins measured per gm of tissue by thin-layer chromatography; assay type: ADME, organism-based; settings: in vivo, 2 h
[2] = tested on: Brain; assay: Drug uptake albino mouse brain at 5 mg equivalent of oxazepam/kg, iv after 3 mins measured per gm of tissue by thin-layer chromatography; assay type: ADME, organism-based; settings: in vivo, 0.05 h
[3] = tested on: Brain; assay: Drug uptake albino mouse brain at 5 mg equivalent of oxazepam/kg, iv after 60 mins measured per gm of tissue by thin-layer chromatography; assay type: ADME, organism-based; settings: in vivo, 1 h
[4] = tested on: Brain; assay: Drug uptake albino mouse brain at 5 mg equivalent of oxazepam/kg, iv after 40 mins measured per gm of tissue by thin-layer chromatography; assay type: ADME, organism-based; settings: in vivo
[5] = tested on: Brain; assay: Drug uptake albino mouse brain at 5 mg equivalent of oxazepam/kg, iv after 10 mins measured per gm of tissue by thin-layer chromatography; assay type: ADME, organism-based; settings: in vivo
[6] = Retardation factor, Rm of the compound by thin-layer chromatography; assay type: physicochemical
[7] = tested on: Brain; assay: Drug uptake albino mouse brain at 5 mg equivalent of oxazepam/kg, iv after 20 mins measured per gm of tissue by thin-layer chromatography; assay type: ADME, organism-based; settings: in vivo
[8] = tested on: Brain; assay: Drug uptake albino mouse brain at 5 mg equivalent of oxazepam/kg, iv after 240 mins measured per gm of tissue by thin-layer chromatography; assay type: ADME, organism-based; settings: in vivo, 4 h
[9] = tested on: Mus musculus; assay: Antimetrazol activity in iv dosed mouse assessed as inhibition of metrazol-induced tonic-extensor seizures administered 30 mins prior to metrazol challenge; assay type: functional
Summary of the method: (§1)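 Mice dosed iv with the ester in aqueous solution containing under 10% chremofor. Metrazol 125 mg/kg sc was given 30 or 60 min after the ester. ED50 is the dose preventing tonic-extensor seizures in 50% of mice, derived by probit analysis.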

[10] = species on record: Mus musculus; assay: Ratio of ED50 for muscle relaxant activity in mouse to ED50 for antimetrazol activity in mouse measured after 60 mins
[11] = species on record: Mus musculus; assay: Ratio of ED50 for muscle relaxant activity in mouse to ED50 for antimetrazol activity in mouse measured after 30 mins
[12] = tested on: Mus musculus; assay: Antimetrazol activity in iv dosed mouse assessed as inhibition of metrazol-induced tonic-extensor seizures administered 60 mins prior to metrazol challenge; assay type: functional; summary of the method: as §1
[13] = tested on: Mus musculus; assay: Muscle relaxant activity in iv dosed mouse after 30 mins by rotarod test; assay type: ADME, organism-based; settings: in vivo, 0.5 h
[14] = tested on: Mus musculus; assay: Muscle relaxant activity in iv dosed mouse after 60 mins by rotarod test; assay type: ADME, organism-based; settings: in vivo, 1 h
[15] = Drug metabolism in mouse liver microsomes assessed as rate of esterase-mediated compound hydrolysis measured per mg of protein by pH stat based titrimetric analysis; assay type: ADME
[16] = (§2) Drug metabolism in mouse liver microsomes assessed as rate of esterase-mediated compound hydrolysis by pH stat based titrimetric analysis; assay type: ADME; settings: microsomes
[17] = tested on: esterase; assay: as §2; assay type: ADME; settings: liver microsomes
[18] = tested on: Liver; assay: Drug metabolism in albino mouse liver assessed as total metabolite concentration at 5 mg equivalent of oxazepam/kg, iv after 10 mins by thin layer chromatography; assay type: ADME, organism-based; settings: in vivo
Summary of the method: (§3)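 Liver was dried and its total radioactivity, the sum of metabolites, was measured on a carbon-tritium analyzer. Values are means of four mice (±SE).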

[19] = tested on: Brain; assay: Drug uptake albino mouse brain at 5 mg equivalent of oxazepam/kg, iv after 1 min measured per gm of tissue by thin-layer chromatography; assay type: ADME, organism-based; settings: in vivo
[20] = tested on: Liver; assay: Drug metabolism in albino mouse liver assessed as total metabolite concentration at 5 mg equivalent of oxazepam/kg, iv after 1 min by thin layer chromatography; assay type: ADME, organism-based; settings: in vivo; summary of the method: as §3
[21] = tested on: Liver; assay: Drug metabolism in albino mouse liver assessed as total metabolite concentration at 5 mg equivalent of oxazepam/kg, iv after 3 mins by thin layer chromatography; assay type: ADME, organism-based; settings: in vivo, 0.05 h; summary of the method: as §3
[22] = tested on: Liver; assay: Drug metabolism in albino mouse liver assessed as total metabolite concentration at 5 mg equivalent of oxazepam/kg, iv after 5 mins by thin layer chromatography; assay type: ADME, organism-based; settings: in vivo; summary of the method: as §3
[23] = tested on: Brain; assay: Drug uptake albino mouse brain at 5 mg equivalent of oxazepam/kg, iv after 5 mins measured per gm of tissue by thin-layer chromatography; assay type: ADME, organism-based; settings: in vivo
[24] = tested on: Brain; assay: Drug uptake albino mouse brain at 10 mg equivalent of oxazepam/kg, iv after 90 mins measured per gm of tissue by thin-layer chromatography; assay type: ADME, organism-based; settings: in vivo, 1.5 h
[25] = tested on: Brain; assay: Drug uptake albino mouse brain at 10 mg equivalent of oxazepam/kg, iv after 30 mins measured per gm of tissue by thin-layer chromatography; assay type: ADME, organism-based; settings: in vivo, 0.5 h
[26] = tested on: Brain; assay: Drug uptake albino mouse brain at 10 mg equivalent of oxazepam/kg, iv after 10 mins measured per gm of tissue by thin-layer chromatography; assay type: ADME, organism-based; settings: in vivo
[27] = tested on: Brain; assay: Drug uptake albino mouse brain at 10 mg equivalent of oxazepam/kg, iv after 2 mins measured per gm of tissue by thin-layer chromatography; assay type: ADME, organism-based; settings: in vivo
[28] = tested on: Brain; assay: Drug uptake albino mouse brain at 10 mg equivalent of oxazepam/kg, iv after 40 mins measured per gm of tissue by thin-layer chromatography; assay type: ADME, organism-based; settings: in vivo
[29] = tested on: Brain; assay: Drug uptake albino mouse brain at 10 mg equivalent of oxazepam/kg, iv after 240 mins measured per gm of tissue by thin-layer chromatography; assay type: ADME, organism-based; settings: in vivo, 4 h
[30] = tested on: Brain; assay: Drug uptake albino mouse brain at 10 mg equivalent of oxazepam/kg, iv after 60 mins measured per gm of tissue by thin-layer chromatography; assay type: ADME, organism-based; settings: in vivo, 1 h
[31] = tested on: Brain; assay: Drug uptake albino mouse brain at 10 mg equivalent of oxazepam/kg, iv after 20 mins measured per gm of tissue by thin-layer chromatography; assay type: ADME, organism-based; settings: in vivo
[32] = tested on: Brain; assay: Drug uptake albino mouse brain at 10 mg equivalent of oxazepam/kg, iv after 120 mins measured per gm of tissue by thin-layer chromatography; assay type: ADME, organism-based; settings: in vivo, 2 h
[33] = tested on: Brain; assay: Drug uptake albino mouse brain at 10 mg equivalent of oxazepam/kg, iv after 5 mins measured per gm of tissue by thin-layer chromatography; assay type: ADME, organism-based; settings: in vivo
[34] = Mus musculus, iv, read-out: ED50

| Structure (SMILES) | Drug uptake [1] | Drug uptake [2] | Drug uptake [3] | Drug uptake [4] | Drug uptake [5] | Rm [6] | Drug uptake [7] | Drug uptake [8] | Ratio ED50 [10] | Ratio ED50 [11] | ED50 [13] | ED50 [14] | Vmax [15] | Drug uptake [23] | other results |
| --- | --- | --- | --- | --- | --- | --- | --- | --- | --- | --- | --- | --- | --- | --- | --- |
| CC(Cc1ccccc1)C(=O)OC1N=C(c2ccccc2)c2cc(Cl)ccc2N[14C]1=O (racemic) | 14.2 nmol | 1.3 nmol | 13 nmol | 10 nmol | 4.7 nmol | 0.64 | 5.4 nmol | 5.5 nmol |  |  |  |  |  |  |  |
| CC(C)C(=O)OC1N=C(c2ccccc2)c2cc(Cl)ccc2NC1=O (stereo unspecified) |  |  |  |  |  |  |  |  | 8.1 | 4.8 | 2.45 mg/kg | 2.67 mg/kg | 131 nmol/min |  | ED50 [9, 34]: 0.51 mg/kg; ED50 [12, 34]: 0.33 mg/kg |
| CC(Cc1ccccc1)C(=O)OC1N=C(c2ccccc2)c2cc(Cl)ccc2NC1=O (single isomer, unassigned; (-)) |  |  |  |  |  |  |  |  | 2.4 | 3.5 | 2.86 mg/kg | 2.2 mg/kg | 2.6 nmol/min |  | ED50 [9]: 0.81 mg/kg; ED50 [12]: 0.92 mg/kg; Km [16]: 8.7 µM |
| O=C(Cc1ccccc1)OC1N=C(c2ccccc2)c2cc(Cl)ccc2NC1=O (stereo unspecified) |  |  |  |  |  |  |  |  |  |  |  |  | 12.2 nmol/min |  | Km [17]: 22.7 µM |
| COC(=O)CCC(=O)OC1N=C(c2ccccc2)c2cc(Cl)ccc2NC1=O (stereo unspecified) |  |  |  |  |  |  |  |  |  |  |  |  | 125 nmol/min |  |  |
| CC(Cc1ccccc1)C(=O)OC1N=C(c2ccccc2)c2cc(Cl)ccc2NC1=O (stereo in doubt; 11) |  |  |  |  |  |  |  |  | 4.7 | 6.8 | 2.67 mg/kg | 3.83 mg/kg | 7.3 nmol/min |  | ED50 [9]: 0.39 mg/kg; ED50 [12]: 0.82 mg/kg; Km [16]: 25 µM |
| O=C(CCc1ccccc1)OC1N=C(c2ccccc2)c2cc(Cl)ccc2N[14C]1=O (stereo unspecified) | 12.2 nmol | 0.8 nmol | 13.6 nmol | 12.1 nmol | 2.2 nmol | 0.5 | 7.1 nmol | 6.6 nmol |  |  |  |  |  | 1.4 nmol | Drug metabolism [18]: 32.6 nmol/g; Drug uptake [19]: 0.5 nmol; Drug metabolism [20]: 40.7 nmol/g; Drug metabolism [21]: 45.6 nmol/g; Drug metabolism [22]: 34.7 nmol/g |
| O=C(CCCc1ccccc1)OC1N=C(c2ccccc2)c2cc(Cl)ccc2N[14C]1=O (stereo unspecified) | 15.1 nmol | 0.9 nmol | 9.6 nmol | 9.5 nmol | 2.9 nmol | 0.65 | 6.5 nmol | 12.2 nmol |  |  |  |  |  | 0.8 nmol | Drug metabolism [18]: 40.4 nmol/g; Drug uptake [19]: 0.4 nmol; Drug metabolism [20]: 80.7 nmol/g; Drug metabolism [21]: 85.9 nmol/g; Drug metabolism [22]: 82.3 nmol/g |
| CCC(CC)C(=O)OC1N=C(c2ccccc2)c2cc(Cl)ccc2N[14C]1=O (stereo unspecified) |  |  |  |  |  | 0.46 |  |  |  |  |  |  |  |  | Drug uptake [24]: 20.9 nmol; Drug uptake [25]: 12.1 nmol; Drug uptake [26]: 4.8 nmol; Drug uptake [27]: 0.8 nmol; Drug uptake [28]: 18 nmol; Drug uptake [29]: 13.5 nmol; Drug uptake [30]: 23.1 nmol; Drug uptake [31]: 7.8 nmol; Drug uptake [32]: 20 nmol; Drug uptake [33]: 2 nmol |
| CC(Cc1ccccc1)C(=O)OC1N=C(c2ccccc2)c2cc(Cl)ccc2N[14C]1=O (single isomer, unassigned; (-)) | 13.7 nmol | 0.8 nmol | 14.8 nmol | 11.8 nmol | 4.6 nmol |  | 6.7 nmol | 12.2 nmol |  |  |  |  |  | 1.6 nmol |  |
